A short description of test [1]: Her2 expression decrease, cell viability multiplex – SKBR3 breast tumor cells, AlphaScreen, ATP viability, primary screen (AID 461;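 active means Her2 level under about 52% in both replicate screens, with viability over 70% of control, limit read from the data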;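 on Her2 level: lower value means less Her2 protein in the cells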;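 on viability: percent of carrier control wells set as 100% viability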). To be noted: SKBR3 Her2 protein level, 18-24 h, measured here: SKBR3 viability, ATP luminescence, at 10 µM. (Alpha assays give light when donor and acceptor beads are brought close together.)
Test [2] concerns the target Receptor tyrosine-protein kinase erbB-2 (Homo sapiens) (UniProt P04626). The description is as above. To be noted: 18-24 h, at 10 µM, stronger effect = lower value.
A short description of test [3]: reduced viability of SK-BR-3 breast cancer cells – cell-based, 24 h, human, pilot screen (AID 572;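 active means viability at or below 10% of carrier control in both of two separate runs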;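 further: compound exposure lasted between 18 and 24 h rather than exactly 24 h; 100% = carrier-treated control wells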). To be noted: SK-BR-3 viability, CellTiter-Glo luminescence, at 10 µM, stronger effect = lower value.
A short description of test [4]: HUVEC growth inhibition – cell-based, human, primary screen (AID 575).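 Further: 100% = median of untreated cell wells with 0.1% DMSO on each plate.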 To be noted: HUVEC proliferation, CellTiter-Glo luminescence, 72 h; at 10 µM; stronger effect = lower value. The essentials: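 Test system: HUVEC primary cells. Quantity: 1250 endothelial cells in each well. Dosing: single-point 10 µM, DMSO 0.1% final. Incubation: 72 h treatment at 37 °C. Measured by: CTG luminescence. Control set: DMSO cell controls and MePR drug controls. Plate: collagen-coated 384-well format.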

A short description of test [5]: H69AR cell proliferation blockers – human, duplicate replicates, primary screen (AID 580;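 active means viability at or under a set limit in both replicates, limit being median viability minus 3 SD, cut at about 48% in these data, passing the limit was not always enough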;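 further: 100% = mean luminescence of untreated wells and 0% = no signal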). To be noted: H69AR lung tumor cells viability, ATP luminescence, 72 h; at 10 µM; stronger effect = lower value.
Test [6] can be described thus: MRP1 drug-resistance reversers in H69AR cells – cell-based, doxorubicin co-treatment, pilot screen (AID 601;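 active means viability loss from added drug above about 55%, and viability with drug at most 40%, in both replicates, limit read from the data, passing the limit was not always enough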). To be noted: CellTiter-Glo, 72 h, at 10 µM; for differential viability (reversal): stronger effect = higher value. (Cellular ATP, detected with luciferase, serves as a proxy for viable cell number.)
Test [7] is described as follows: yeast transport mutant growth inhibition pilot in 384-well plates, post-Golgi transport modulator project (AID 636; in the data active means inhibition above about 31%). To be noted: absorbance 615 nm, about 18 h, stronger effect = higher value.
A short description of test [8]: growth suppression of yeast trafficking mutant, preliminary HTS, modulators of trafficking downstream of Golgi apparatus project, 1536-format plate, OD 615 nm (AID 637; in the data active means inhibition above about 30%). To be noted: yeast transport mutant growth, absorbance 615 nm, 18 h; stronger effect = higher value.
The mark [9] stands for this setting: H69AR cells + 2 uM doxorubicin, measured here: viability with 2 uM doxorubicin, stronger effect = lower value.
Where [10] appears, read: H69AR cells, compound alone cytotoxicity.

Molecules are shown by their SMILES. Calls of active or inactive are those of the source.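 How the source made its calls, unless noted: active means viability at or below 30% in both replicate assays; inconclusive means viability at or below 30% in just one of the two assays; inactive means the rest.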

Chain of Receptor tyrosine-protein kinase erbB-2 (Homo sapiens) (P04626 whole entry, looked up): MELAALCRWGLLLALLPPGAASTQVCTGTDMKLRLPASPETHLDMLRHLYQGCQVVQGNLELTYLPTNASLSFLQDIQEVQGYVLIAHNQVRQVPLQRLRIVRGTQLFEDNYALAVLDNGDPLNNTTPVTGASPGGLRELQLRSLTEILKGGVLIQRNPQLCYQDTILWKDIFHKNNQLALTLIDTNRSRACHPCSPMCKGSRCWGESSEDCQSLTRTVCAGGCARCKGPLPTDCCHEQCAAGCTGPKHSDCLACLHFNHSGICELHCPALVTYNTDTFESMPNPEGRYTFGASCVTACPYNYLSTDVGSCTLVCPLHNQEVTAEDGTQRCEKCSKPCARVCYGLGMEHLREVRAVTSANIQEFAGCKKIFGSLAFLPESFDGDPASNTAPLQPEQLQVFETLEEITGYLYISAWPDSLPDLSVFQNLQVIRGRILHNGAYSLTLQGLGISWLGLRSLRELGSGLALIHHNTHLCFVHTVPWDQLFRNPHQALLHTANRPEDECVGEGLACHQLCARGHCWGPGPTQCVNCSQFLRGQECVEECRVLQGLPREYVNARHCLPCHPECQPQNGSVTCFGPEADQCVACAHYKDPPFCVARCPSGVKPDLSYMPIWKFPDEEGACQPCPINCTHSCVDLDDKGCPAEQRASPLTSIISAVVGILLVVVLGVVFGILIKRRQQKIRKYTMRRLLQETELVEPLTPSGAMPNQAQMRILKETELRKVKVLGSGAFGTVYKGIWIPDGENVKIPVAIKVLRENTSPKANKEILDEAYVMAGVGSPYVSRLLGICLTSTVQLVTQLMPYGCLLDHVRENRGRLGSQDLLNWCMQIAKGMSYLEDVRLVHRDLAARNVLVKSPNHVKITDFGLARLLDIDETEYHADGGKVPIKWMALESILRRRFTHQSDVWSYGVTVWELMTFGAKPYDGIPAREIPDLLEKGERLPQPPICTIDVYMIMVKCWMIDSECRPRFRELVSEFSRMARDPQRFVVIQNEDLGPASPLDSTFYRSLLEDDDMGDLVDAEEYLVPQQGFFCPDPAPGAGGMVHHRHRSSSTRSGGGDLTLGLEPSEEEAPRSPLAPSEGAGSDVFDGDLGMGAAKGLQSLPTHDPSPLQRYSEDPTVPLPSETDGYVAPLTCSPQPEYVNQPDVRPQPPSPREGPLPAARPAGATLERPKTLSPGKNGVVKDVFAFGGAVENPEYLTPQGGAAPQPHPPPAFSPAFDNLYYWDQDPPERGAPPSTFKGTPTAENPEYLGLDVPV

The viability is a read-out of living cells in per cent, often relative to untreated cells. The term inhibition denotes the drop in the measured response relative to a control, in per cent. On to `CC(=O)N1CCN(c2ccc(S(=O)(=O)N3CCCCC3)cn2)CC1`, for which the viability in test [1] was 97%; in test [3], 97% (inactive); in test [4], 101% (inactive); in test [5] it was 88.6% (inactive); in test [6] (setting [9]), 84.6%; in test [6] (setting [10]) it was 88.6%. Besides, the Her2 level in test [2] was 89.5% (inactive). The differential viability (reversal) in test [6] (H69AR cells + 2 uM doxorubicin) is 3.99% (inactive). Moreover, the inhibition is -0.39% (inactive) in test [7] and -0.16% (inactive) in test [8].

For `CN(C)c1nc(SCCOC(=O)c2ccccc2)nc(N(C)C)n1`, the viability in test [1] is 96%; in test [3], 96% (inactive); in test [4], 82.1% (inactive); in test [5], 101% (inactive); in test [6] (setting [9]), 85%; in test [6] (setting [10]), 101%. Also, the Her2 level in test [2] was 80.5% (inactive). Also, the differential viability (reversal) in test [6] (H69AR cells + 2 uM doxorubicin) is 16.4% (inactive). Moreover, the inhibition in test [7] was -4.47% (inactive); in test [8], -2.67% (inactive).

`Cn1c(SCC(=O)N2CCOCC2)nnc1-c1cccc(NC(=O)c2ccccc2F)c1`: the viability in test [1] is 102%; in test [3], 102% (inactive); in test [4], 94% (inactive); in test [5], 91.5% (inactive); in test [6] (setting [9]), 80.1%; in test [6] (setting [10]), 91.5%. Also, in test [2], the Her2 level is 82.5% (inactive). Moreover, the differential viability (reversal) in test [6] (H69AR cells + 2 uM doxorubicin) was 11.4% (inactive). The inhibition is -0.92% (inactive) in test [7] and 3.06% (inactive) in test [8].

Regarding `N#Cc1nc(-c2cccs2)oc1NCCc1ccccc1`, the viability was 93.5% in test [1]; 93.5% (inactive) in test [3]; 84.3% (inactive) in test [4]; 102% (inactive) in test [5]; 83.4% in test [6] (setting [9]); 102% in test [6] (setting [10]). In addition, the Her2 level in test [2] was 86.5% (inactive). The differential viability (reversal) in test [6] (H69AR cells + 2 uM doxorubicin) was 18.3% (inactive). The figures for the inhibition in test [7] and in test [8] were -1.18% (inactive) and 1.29% (inactive), respectively.

As for `COc1cccc(N2CCN(Cc3nc(N)nc(Nc4ccccc4OC)n3)CC2)c1`, the viability was 124% in test [1]; 124% (inactive) in test [3]; 107% (inactive) in test [4]; 77.4% (inactive) in test [5]; 84.4% in test [6] (setting [9]); 77.4% in test [6] (setting [10]). In addition, the Her2 level in test [2] was 92% (inactive). Also, in test [6] (H69AR cells + 2 uM doxorubicin), the differential viability (reversal) is -7.01% (inactive). For the same compound, the inhibition in test [7] is -3.95% (inactive); in test [8], 1.13% (inactive).

With `COc1cc(OC)nc(NC(=O)CSc2nc3ccccc3o2)n1`, the viability is 87.5% in test [1]; 87.5% (inactive) in test [3]; 97.7% (inactive) in test [4]; 92.4% (inactive) in test [5]; 94.9% in test [6] (setting [9]); 92.4% in test [6] (setting [10]). Moreover, the Her2 level in test [2] is 82.5% (inactive). Moreover, the differential viability (reversal) in test [6] (H69AR cells + 2 uM doxorubicin) is -2.58% (inactive). In addition, the inhibition in test [7] was -6.4% (inactive); in test [8] it was 2.95% (inactive).

In the case of `COc1cccc(C(=O)OCn2nnc3ccccc3c2=O)c1`, the viability in test [1] is 88%; in test [3] it was 88% (inactive); in test [4], 108% (inactive); in test [5], 114% (inactive); in test [6] (setting [9]), 109%; in test [6] (setting [10]), 114%. In addition, in test [2], the Her2 level was 92.5% (inactive). For the same compound, the differential viability (reversal) in test [6] (H69AR cells + 2 uM doxorubicin) was 4.58% (inactive). The inhibition in test [7] was -0.13% (inactive); in test [8] it was 16.5% (inactive).

Take `CC(=O)CCc1c(C)[nH]c2ccccc2c1=O`: the viability in test [1] is 88.5%; in test [3], 88.5% (inactive); in test [4], 99.1% (inactive); in test [5], 93.2% (inactive); in test [6] (setting [9]), 93%; in test [6] (setting [10]), 93.2%. Moreover, the Her2 level in test [2] is 118% (inactive). In addition, the differential viability (reversal) in test [6] (H69AR cells + 2 uM doxorubicin) is 0.225% (inactive). The inhibition is 5.84% (inactive) in test [7] and 13.1% (inactive) in test [8].

With `N#CC(C(=O)c1ccco1)c1ccccn1` (stereo not given), the viability was 106% in test [1]; 106% (inactive) in test [3]; 98.1% (inactive) in test [4]; 86.1% (inactive) in test [5]; 81.9% in test [6] (setting [9]); 86.1% in test [6] (setting [10]). Further, the Her2 level in test [2] is 81% (inactive). Further, the differential viability (reversal) in test [6] (H69AR cells + 2 uM doxorubicin) was 4.21% (inactive). The inhibition in test [7] was -7.37% (inactive); in test [8] it was 0.67% (inactive).

With `COC(=O)c1cc(Br)c(=O)n(CCN2CCOCC2)c1`, the viability is 102% in test [1]; 102% (inactive) in test [3]; 81.5% (inactive) in test [4]; 96.2% (inactive) in test [5]; 82.8% in test [6] (setting [9]); 96.2% in test [6] (setting [10]). In addition, the Her2 level in test [2] is 87% (inactive). Besides, the differential viability (reversal) in test [6] (H69AR cells + 2 uM doxorubicin) was 13.5% (inactive). In addition, the results for the inhibition in test [7] and in test [8] were -4.27% (inactive) and -0.49% (inactive), respectively.

Consider `CC(C)(C)N(Cc1cc2ccccc2[nH]c1=O)C(=O)C1CCCCC1`, for which the viability in test [1] is 104%; in test [3], 104% (inactive); in test [4], 69.4% (inactive); in test [5], 86.1% (inactive); in test [6] (setting [9]), 82.8%; in test [6] (setting [10]), 86.1%. Further, in test [2], the Her2 level was 118% (inactive). For the same compound, in test [6] (H69AR cells + 2 uM doxorubicin), the differential viability (reversal) is 3.29% (inactive). Moreover, the inhibition is -3.2% (inactive) in test [7] and -7.21% (inactive) in test [8].

In the case of `COCCN1Cc2cccc(C(=O)Nc3cccnc3)c2C1=O`, the viability in test [1] is 106%; in test [3], 106% (inactive); in test [4], 102% (inactive); in test [5], 93.5% (inactive); in test [6] (setting [9]), 98.4%; in test [6] (setting [10]), 93.5%. In test [2], the Her2 level was 81% (inactive). Further, the differential viability (reversal) in test [6] (H69AR cells + 2 uM doxorubicin) is -4.91% (inactive). For the same compound, the inhibition was -6.71% (inactive) in test [7] and 1.9% (inactive) in test [8].

For the compound `CCCN(CCC)S(=O)(=O)c1ccc(C(=O)Nc2nnc(-c3cccc(OC)c3)o2)cc1`, the viability in test [1] was 98.5%; in test [3] it was 98.5% (inactive); in test [4] it was 8.23% (active); in test [5], 15.3% (active); in test [6] (setting [9]), 22.3%; in test [6] (setting [10]), 15.3%. Further, in test [2], the Her2 level was 89% (inactive). The differential viability (reversal) in test [6] (H69AR cells + 2 uM doxorubicin) was -7.05% (inactive). Further, the inhibition in test [7] was -5.79% (inactive); in test [8] it was -1.64% (inactive).

For the compound `Cc1ccc(N2C(=O)c3ccccc3C2O)nc1` (stereo not given), the viability in test [1] is 122%; in test [3] it was 122% (inactive); in test [4], 59.8% (inactive); in test [5], 53.6% (inactive); in test [6] (setting [9]), 53.3%; in test [6] (setting [10]), 53.6%. Further, the Her2 level in test [2] is 93% (inactive). For the same compound, in test [6] (H69AR cells + 2 uM doxorubicin), the differential viability (reversal) is 0.305% (inactive). Moreover, the inhibition in test [7] is -0.13% (inactive); in test [8], -1.83% (inactive).
